ChEMBL document CHEMBL3616379, “From carbohydrates to drug-like fragments: Rational development of novel α-amylase inhibitors” (Bioorg Med Chem, 2015)
Active and inactive are the calls of the source. No cut-off for these calls is given here.

Tests used:
[1] = molecular target: T1, Pancreatic alpha-amylase (Homo sapiens) (UniProt P04746); assay: Inhibition of human pancreatic alpha-amylase using CNPG3 as substrate at 50 mM by spectrophotometric analysis in presence of 20 mM MeG2F as donor compound and 50 mM 5FIdoF as acceptor compound relative to control
T1 sequence (whole entry): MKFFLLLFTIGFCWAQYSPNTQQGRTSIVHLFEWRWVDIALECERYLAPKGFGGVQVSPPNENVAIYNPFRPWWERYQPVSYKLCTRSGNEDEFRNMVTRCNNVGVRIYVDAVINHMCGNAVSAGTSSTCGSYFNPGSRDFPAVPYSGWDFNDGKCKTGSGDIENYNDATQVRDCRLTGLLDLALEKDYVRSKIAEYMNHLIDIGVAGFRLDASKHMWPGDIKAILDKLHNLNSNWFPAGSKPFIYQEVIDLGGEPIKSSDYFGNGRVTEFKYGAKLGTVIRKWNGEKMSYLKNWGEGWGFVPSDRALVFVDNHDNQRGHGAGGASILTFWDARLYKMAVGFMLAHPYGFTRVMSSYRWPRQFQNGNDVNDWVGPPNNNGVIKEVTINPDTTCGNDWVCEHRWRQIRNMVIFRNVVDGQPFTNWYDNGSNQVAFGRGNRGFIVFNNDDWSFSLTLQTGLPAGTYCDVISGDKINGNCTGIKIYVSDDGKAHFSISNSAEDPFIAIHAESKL

[2] = molecular target: T2, Alpha-amylase 1A (Homo sapiens) (UniProt P0DUB6); assay: Inhibition of human salivary alpha-amylase using GalG2CNP as substrate at 200 uM by UV-Vis spectrophotometric analysis
T2 sequence (whole entry): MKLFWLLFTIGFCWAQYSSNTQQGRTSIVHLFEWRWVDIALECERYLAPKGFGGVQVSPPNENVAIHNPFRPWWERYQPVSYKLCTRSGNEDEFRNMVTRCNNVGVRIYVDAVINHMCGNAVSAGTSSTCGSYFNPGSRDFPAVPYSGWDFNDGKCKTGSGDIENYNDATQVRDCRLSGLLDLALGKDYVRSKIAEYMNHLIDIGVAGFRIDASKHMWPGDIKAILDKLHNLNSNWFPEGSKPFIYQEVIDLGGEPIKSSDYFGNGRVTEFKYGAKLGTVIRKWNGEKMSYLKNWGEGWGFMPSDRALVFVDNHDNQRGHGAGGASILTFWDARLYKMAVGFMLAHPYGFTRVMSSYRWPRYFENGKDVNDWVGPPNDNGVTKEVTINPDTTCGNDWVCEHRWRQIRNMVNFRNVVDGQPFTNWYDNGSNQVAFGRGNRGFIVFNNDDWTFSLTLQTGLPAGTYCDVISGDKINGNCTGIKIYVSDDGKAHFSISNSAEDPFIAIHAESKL
Outline: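 Single-concentration test at 200 μM inhibitor against human salivary α-amylase (2 nM) with GalG2CNP substrate, 50 mM MES pH 6.0 containing 5 mM Ca(OAc)2, 51.5 mM NaCl, 152 mM NaN3, 37°C. Chloronitrophenol liberation monitored continuously at 400 nm by UV-Vis spectrophotometry.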

Alpha-amylase 1A [3] = molecular target: T3, Alpha-amylase 1A (Homo sapiens, UniProt P0DUB6); assay: Non-competitive inhibition of human salivary alpha-amylase using GalG2CNP as substrate assessed as CNP liberation by Lineweaver-Burk plot analysis
T3 sequence (P0DUB6 whole entry): T2 sequence (whole entry)
Outline: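 Same HSA/GalG2CNP system: 2 nM enzyme, 0.75-4 mM substrate, 50 mM MES pH 6.0 with Ca(OAc)2, NaCl, NaN3, 37°C, CNP followed continuously at 400 nm, inhibitor added from DMSO. Inhibition type was assigned from Lineweaver-Burk plots.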

[4] = Inhibition of malt alpha-amylase; details: concentration not given here
Alpha-amylase 1A [5] = molecular target: T3, Alpha-amylase 1A; assay: Inhibition of human salivary alpha-amylase using rice starch as substrate after 12 mins by microplate reader analysis
Pancreatic alpha-amylase [6] = molecular target: T4, Pancreatic alpha-amylase (Homo sapiens, UniProt P04746); assay: Inhibition of human pancreatic alpha-amylase assessed as hydrolysis of G3F by Dixon plot analysis
T4 sequence (P04746 whole entry): T1 sequence (whole entry)

[7] = molecular target: T2, Alpha-amylase 1A (Homo sapiens); assay: Potency index, ratio of BAS 04880564 IC50 to compound IC50 for human salivary alpha-amylase
[8] = Inhibition of Escherichia coli MurC ligase after 15 mins by Malachite green assay
Alpha-amylase 1A [9] = molecular target: T3, Alpha-amylase 1A; assay: Inhibition of human salivary alpha-amylase using GalG2CNP as substrate by UV-Vis spectrophotometric analysis; details: read-out: IC50
Pancreatic alpha-amylase [10] = molecular target: T4, Pancreatic alpha-amylase; assay: Inhibition of human pancreatic alpha-amylase
Escherichia coli = assay: Inhibition of Escherichia coli MurC ligase assessed as residual activity at 100 uM after 15 mins by Malachite green assay
[11] = molecular target: T2, Alpha-amylase 1A (Homo sapiens); assay: Competitive inhibition of human salivary alpha-amylase using GalG2CNP as substrate by Lineweaver-Burk plot analysis
Outline: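 Inhibition mode assigned from Lineweaver-Burk plots. Human salivary α-amylase (2 nM) started reactions containing GalG2CNP (0.75–4 mM) and inhibitor in DMSO, in 50 mM MES pH 6.0 with 5 mM Ca(OAc)2, 51.5 mM NaCl, 152 mM NaN3 at 37°C. Rates from continuous 400 nm absorbance of released CNP.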

Alpha-amylase 1A [12] = molecular target: T3, Alpha-amylase 1A; assay: Inhibition of human salivary alpha-amylase using GalG2CNP as substrate
Pancreatic alpha-amylase [13] = molecular target: T4, Pancreatic alpha-amylase; assay: Competitive inhibition of human pancreatic alpha-amylase by double reciprocal plot analysis
[14] = molecular target: Heat shock protein HSP 90-beta (Homo sapiens, UniProt P08238); assay: Inhibition of HSP90 (unknown origin)
Chain of Heat shock protein HSP 90-beta (P08238 whole entry): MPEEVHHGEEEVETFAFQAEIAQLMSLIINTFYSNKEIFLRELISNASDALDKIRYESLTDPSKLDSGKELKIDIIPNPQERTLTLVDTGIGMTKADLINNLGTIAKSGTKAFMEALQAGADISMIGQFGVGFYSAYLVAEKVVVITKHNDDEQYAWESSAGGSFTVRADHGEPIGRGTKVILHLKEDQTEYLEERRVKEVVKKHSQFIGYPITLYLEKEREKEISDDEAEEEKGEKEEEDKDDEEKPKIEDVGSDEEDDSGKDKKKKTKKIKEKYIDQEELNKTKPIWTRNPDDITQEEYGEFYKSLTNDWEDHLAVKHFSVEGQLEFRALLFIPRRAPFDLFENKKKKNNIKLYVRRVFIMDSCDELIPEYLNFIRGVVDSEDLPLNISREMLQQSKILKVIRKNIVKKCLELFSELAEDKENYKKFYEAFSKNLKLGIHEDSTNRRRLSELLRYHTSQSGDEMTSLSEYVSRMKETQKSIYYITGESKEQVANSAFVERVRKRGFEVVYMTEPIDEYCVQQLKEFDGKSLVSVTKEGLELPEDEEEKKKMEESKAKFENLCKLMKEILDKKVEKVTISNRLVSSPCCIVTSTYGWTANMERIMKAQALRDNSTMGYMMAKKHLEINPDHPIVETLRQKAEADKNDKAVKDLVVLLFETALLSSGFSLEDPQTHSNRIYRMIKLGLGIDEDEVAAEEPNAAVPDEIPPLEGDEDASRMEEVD

In the case of `OCC1OC(OC2C(CO)OC(OC3C(O)C(O)C(F)OC3(F)CO)C(O)C2O)C(O)C(O)C1O` (centres undefined), the inhibition [1] is reported as 95%.
In the case of `CC1=NN(c2ccccc2)C(=O)/C1=C(/NNC(=O)c1ccccc1O)c1ccccc1`, the inhibition [2] is reported as “inactive”.
`C[C@H]1O[C@H](O[C@H]2[C@H](O)[C@@H](O)[C@@H](OC[C@H]3OC4(NC(=S)NC4=O)[C@H](O)[C@@H](O)[C@@H]3O)O[C@@H]2CO)[C@H](O)[C@@H](O)[C@@H]1N[C@H]1C=C(CO)[C@@H](O)[C@H](O)[C@H]1O` (some centres undefined) showed a Ki (Alpha-amylase 1A [3]) of 0.19 µM.
In the case of `COC1=C(O)C(=O)OC1C1COC(C)(C)O1` (centres undefined), the inhibition [4] is reported as 0%.
`O=C(O[C@@H]1Cc2c(O)cc(O)cc2O[C@@H]1c1cc(O)c(O)c(O)c1)c1cc(O)c(O)c(O)c1` [EPIGALOCATECHIN GALLATE] gave an IC50 (Alpha-amylase 1A [5]) of 1400 µM.
With `OC[C@H]1N/C(=N/O)[C@H](O)[C@@H](O)[C@@H]1O` the Ki (Pancreatic alpha-amylase [6]) was 18000 µM.
In the case of `NS(=O)(=O)c1ccc(Nc2nc(-c3ccc(O)cc3O)cs2)cc1`, the Ratio IC50 [7] is reported as 0.83, the IC50 [8] is reported as 531 µM and the IC50 (Alpha-amylase 1A [9]) is reported as 165 µM.
Work on `C[C@H]1O[C@H](O[C@H]2[C@H](O)[C@@H](O)[C@@H](O)O[C@@H]2CO)[C@H](O)[C@@H](O)[C@@H]1N[C@H]1C=C(CO)[C@@H](O)[C@H](O)[C@H]1O` yielded a Ki (Pancreatic alpha-amylase [10]) of 0.075 µM.
In the case of `CO[C@H]1[C@H](O)[C@@H](O)[C@@H](O[C@H]2[C@H](O)[C@@H](O)[C@@H](O[C@H]3[C@H](O)[C@@H](O)/C(=N\O)N[C@@H]3CO)O[C@@H]2CO)O[C@@H]1CO`, the Ki (Pancreatic alpha-amylase [6]) is reported as 25 µM.
In the case of `CN(C)c1ccc(Nc2nc(-c3ccc(O)cc3O)cs2)cc1`, the Ratio IC50 [7] is reported as 1.38, the Activity (Escherichia coli) is reported as 90% and the Inhibition mode [11] is reported as “Active”. It also gave an IC50 (Alpha-amylase 1A [9]) of 100 µM.
In the case of `CC1OC(OC2C(CO)OC(O)C(O)C2O)C(O)C(O)C1NC1C=C(CO)C(OC2OC(CO)C(OC3OC(C)C(NC4C=C(CO)C(O)C(O)C4O)C(O)C3O)C(O)C2O)C(O)C1O` (centres undefined), the Ki (Alpha-amylase 1A [12]) is reported as 0.7 µM.
`C[C@@H]1O[C@@H](O[C@@H]2CO[C@@H](Oc3c(O)cc(C4=C(O[C@@H]5O[C@@H](C)[C@H](O)[C@@H](O)[C@H]5O[C@@H]5O[C@H](COC(=O)/C=C/c6ccc(O)cc6)[C@@H](O)[C@H](O)[C@H]5O[C@@H]5O[C@H](CO)[C@@H](O)[C@H](O)[C@H]5O)C(=O)c5c(O)cc(O)cc5C4)cc3O)[C@H](O)[C@H]2O)[C@H](O)[C@H](O)[C@H]1O` gave a Ki (Pancreatic alpha-amylase [13]) of 3.6 µM.
In the case of `CCc1cc(C(=O)Cn2cnc3ccccc32)c(O)cc1O`, the IC50 [14] is reported as > 50 µM and the inhibition [2] is reported as “inactive”.
